Test results published in ChEMBL document CHEMBL4014308, “Amphiphilic Tobramycin-Lysine Conjugates Sensitize Multidrug Resistant Gram-Negative Bacteria to Rifampicin and Minocycline” (J Med Chem, 2017).
Values after ≈ are worked out from the molar mass of the structure shown. Active and inactive are the calls of the source. No cut-off for these calls is given here.

Tests used:
Assay type in all cases: functional
[1] = tested on: Staphylococcus epidermidis; assay: Antibacterial activity against methicillin-resistant Staphylococcus epidermidis isolate CAN-ICU 61589 after 18 hrs by microtiter dilution assay; conditions: isolate CAN-ICU 61589, 18 h
Method in brief: (§1)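 Broth microdilution following CLSI guidelines. An overnight culture was adjusted to 0.5 McFarland in saline, then diluted 1:50 in Mueller-Hinton broth. This inoculum was added in equal volume to 2-fold serial dilutions of agent in MHB and incubated 18 h at 37 °C. MIC was the lowest concentration with no visible growth.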

[2] = tested on: Pseudomonas aeruginosa; assay: Antibacterial activity against Pseudomonas aeruginosa PAO1 after 18 hrs by microtiter dilution assay; conditions: PAO1, 18 h; method in brief: as §1
[3] = tested on: Pseudomonas aeruginosa; assay: Antibacterial activity against multidrug/extremely drug-resistant/colistin-susceptible Pseudomonas aeruginosa isolate 100036 after 18 hrs by microtiter dilution assay; conditions: isolate 100036, 18 h; method in brief: as §1
[4] = tested on: Pseudomonas aeruginosa; assay: Antibacterial activity against multidrug/extremely drug-resistant/colistin-susceptible Pseudomonas aeruginosa isolate 101885 after 18 hrs by microtiter dilution assay; conditions: isolate 101885, 18 h; method in brief: as §1
[5] = tested on: Pseudomonas aeruginosa; assay: Antibacterial activity against multidrug/extremely drug-resistant/colistin-susceptible Pseudomonas aeruginosa isolate P259-96918 after 18 hrs by microtiter dilution assay; conditions: isolate P259-96918, 18 h; method in brief: as §1
[6] = tested on: Pseudomonas aeruginosa; assay: Antibacterial activity against multidrug/extremely drug-resistant/colistin-susceptible Pseudomonas aeruginosa isolate P262-101856 after 18 hrs by microtiter dilution assay; conditions: isolate P262-101856, 18 h; method in brief: as §1
[7] = tested on: Pseudomonas aeruginosa; assay: Antibacterial activity against multidrug/extremely drug-resistant/colistin-susceptible Pseudomonas aeruginosa isolate P264-104354 after 18 hrs by microtiter dilution assay; conditions: isolate P264-104354, 18 h; method in brief: as §1
[8] = tested on: Pseudomonas aeruginosa; assay: Antibacterial activity against multidrug/extremely drug-resistant/colistin-resistant Pseudomonas aeruginosa isolate 91433 after 18 hrs by microtiter dilution assay; conditions: isolate 91433, 18 h; method in brief: as §1
[9] = tested on: Pseudomonas aeruginosa; assay: Antibacterial activity against multidrug/extremely drug-resistant/colistin-resistant Pseudomonas aeruginosa isolate 101243 after 18 hrs by microtiter dilution assay; conditions: isolate 101243, 18 h; method in brief: as §1
[10] = tested on: Staphylococcus aureus; assay: Antibacterial activity against Staphylococcus aureus ATCC 29213 after 18 hrs by microtiter dilution assay; conditions: ATCC 29213, 18 h; method in brief: as §1
[11] = tested on: Staphylococcus aureus; assay: Antibacterial activity against methicillin resistant Staphylococcus aureus ATCC 33592 after 18 hrs by microtiter dilution assay; conditions: ATCC 33592, 18 h; method in brief: as §1
[12] = tested on: Staphylococcus epidermidis; assay: Antibacterial activity against methicillin-susceptible Staphylococcus epidermidis isolate CANWARD-2008 81388 after 18 hrs by microtiter dilution assay; conditions: isolate CANWARD-2008 81388, 18 h; method in brief: as §1
[13] = tested on: Enterococcus faecalis; assay: Antibacterial activity against Enterococcus faecalis ATCC 29212 after 18 hrs by microtiter dilution assay; conditions: ATCC 29212, 18 h
Method in brief: (§2)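 Broth microdilution per CLSI. Overnight culture adjusted to 0.5 McFarland in saline, diluted 1:50 in Mueller-Hinton broth, and added to an equal volume of 2-fold serial compound dilutions in MHB. Incubated 18 h at 37 °C. MIC taken as the lowest concentration with no visible growth.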

[14] = tested on: Enterococcus faecium; assay: Antibacterial activity against Enterococcus faecium ATCC 27270 after 18 hrs by microtiter dilution assay; conditions: ATCC 27270, 18 h; method in brief: as §2
[15] = tested on: Streptococcus pneumoniae; assay: Antibacterial activity against Streptococcus pneumoniae ATCC 49619 after 18 hrs by microtiter dilution assay; conditions: ATCC 49619, 18 h; method in brief: as §2
[16] = tested on: Escherichia coli; assay: Antibacterial activity against Escherichia coli ATCC 25922 after 18 hrs by microtiter dilution assay; conditions: ATCC 25922, 18 h; method in brief: as §1
[17] = tested on: Escherichia coli; assay: Antibacterial activity against gentamicin-resistant Escherichia coli isolate CAN-ICU 61714 after 18 hrs by microtiter dilution assay; conditions: isolate CAN-ICU 61714, 18 h; method in brief: as §1
[18] = tested on: Escherichia coli; assay: Antibacterial activity against amikacin-resistant Escherichia coli isolate CAN-ICU 63074 after 18 hrs by microtiter dilution assay; conditions: isolate CAN-ICU 63074, 18 h; method in brief: as §1
[19] = tested on: Escherichia coli; assay: Antibacterial activity against gentamicin/tobramycin/ciprofloxacin-resistant Escherichia coli isolate CANWARD-2011 97615 harboring AAC3-2A after 18 hrs by microtiter dilution assay; conditions: isolate CANWARD-2011 97615, 18 h; method in brief: as §1
[20] = tested on: Pseudomonas aeruginosa; assay: Antibacterial activity against Pseudomonas aeruginosa ATCC 27853 after 18 hrs by microtiter dilution assay; conditions: ATCC 27853, 18 h; method in brief: as §2
[21] = tested on: Pseudomonas aeruginosa; assay: Antibacterial activity against gentamicin-resistant Pseudomonas aeruginosa isolate CAN-ICU 62308 after 18 hrs by microtiter dilution assay; conditions: isolate CAN-ICU 62308, 18 h; method in brief: as §1
[22] = tested on: Pseudomonas aeruginosa; assay: Antibacterial activity against gentamicin/tobramycin-resistant Pseudomonas aeruginosa isolate CANWARD-2011 96846 after 18 hrs by microtiter dilution assay; conditions: isolate CANWARD-2011 96846, 18 h; method in brief: as §1
[23] = tested on: Stenotrophomonas maltophilia; assay: Antibacterial activity against Stenotrophomonas maltophilia isolate CAN-ICU 62584 after 18 hrs by microtiter dilution assay; conditions: isolate CAN-ICU 62584, 18 h; method in brief: as §2
[24] = tested on: Acinetobacter baumannii; assay: Antibacterial activity against Acinetobacter baumannii isolate CAN-ICU 63169 after 18 hrs by microtiter dilution assay; conditions: isolate CAN-ICU 63169, 18 h; method in brief: as §2
[25] = tested on: Klebsiella pneumoniae; assay: Antibacterial activity against Klebsiella pneumoniae ATCC 13883 after 18 hrs by microtiter dilution assay; conditions: ATCC 13883, 18 h; method in brief: as §2
[26] = tested on: Pseudomonas aeruginosa; assay: Synergistic antibacterial activity against Pseudomonas aeruginosa PAO1 after 18 hrs in presence of minocycline by checkerboard assay
Method in brief: (§3)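 Checkerboard in MHB: antibiotic diluted along one axis and adjuvant along the other (10 × 7 matrix). Inoculum was a 1:50 dilution in MHB of a 0.5 McFarland saline suspension; incubated 18 h at 37 °C. Each FIC = concentration in the no-growth well divided by the MIC alone; FIC index = sum of both FICs. ≤0.5 synergy, 0.5–4 no interaction, ≥4 antagonism.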

[27] = tested on: Pseudomonas aeruginosa; assay: Synergistic antibacterial activity against Pseudomonas aeruginosa PAO1 after 18 hrs in presence of rifampicin by checkerboard assay; method in brief: as §3

Structure (SMILES): CC(C)(O/N=C(\C(=O)N[C@@H]1C(=O)N2C(C(=O)[O-])=C(C[n+]3ccccc3)CS[C@H]12)c1csc(N)n1)C(=O)O [CEFTAZIDIME]
- MIC [1]: > 32 µg/mL
- MIC [2]: 2 µg/mL (≈ 3.66 µM)
- MIC [3]: 8 µg/mL (≈ 14.6 µM)
- MIC [4]: 8 µg/mL (≈ 14.6 µM)
- MIC [5]: 512 µg/mL (≈ 937 µM)
- MIC [6]: 16 µg/mL (≈ 29.3 µM)
- MIC [7]: 64 µg/mL (≈ 117 µM)
- MIC [8]: 256 µg/mL (≈ 468 µM)
- MIC [9]: 64 µg/mL (≈ 117 µM)

Structure (SMILES): Cl.Cl.Cl.Cl.Cl.Cl.Cl.NCCCC[C@H](N)C(=O)N(CCCCCCCCOC1[C@@H](O[C@H]2O[C@H](CO)[C@@H](O)[C@H](N)[C@H]2O)[C@H](N)C[C@H](N)[C@H]1O[C@H]1O[C@H](CN)[C@@H](O)C[C@H]1N)Cc1c2ccccc2c(Cl)c2ccccc12 (single isomer, unassigned)
- MIC [10]: 16 µg/mL
- MIC [11]: 16 µg/mL
- MIC [12]: 8 µg/mL
- MIC [1]: 8 µg/mL
- MIC [13]: 64 µg/mL
- MIC [14]: 16 µg/mL
- MIC [15]: 128 µg/mL
- MIC [16]: 16 µg/mL
- MIC [17]: 32 µg/mL
- MIC [18]: 128 µg/mL
- MIC [19]: 32 µg/mL
- MIC [20]: > 128 µg/mL
- MIC [21]: 16 µg/mL
- MIC [22]: 64 µg/mL
- MIC [23]: > 128 µg/mL
- MIC [24]: > 128 µg/mL
- MIC [25]: > 128 µg/mL
- MIC [2]: 128 µg/mL
- MIC [3]: 512 µg/mL
- MIC [4]: 64 µg/mL
- MIC [5]: 512 µg/mL
- MIC [6]: 128 µg/mL
- MIC [7]: 256 µg/mL
- MIC [8]: 8 µg/mL
- MIC [9]: 32 µg/mL
- Activity [26]: Active
- Activity [27]: Active

Structure (SMILES): O=C(O)c1cn(C2CC2)c2cc(N3CCNCC3)c(F)cc2c1=O [CIPROFLOXACIN]
- MIC [3]: 64 µg/mL (≈ 193 µM)
- MIC [4]: 32 µg/mL (≈ 96.6 µM)
- MIC [5]: 128 µg/mL (≈ 386 µM)
- MIC [6]: 32 µg/mL (≈ 96.6 µM)
- MIC [7]: 32 µg/mL (≈ 96.6 µM)

Structure (SMILES): NC[C@H]1O[C@H](O[C@H]2[C@H](O)[C@@H](O[C@H]3O[C@H](CO)[C@@H](O)[C@H](N)[C@H]3O)[C@H](N)C[C@@H]2N)[C@H](O)[C@@H](O)[C@@H]1O [KANAMYCIN]
- MIC [2]: 64 µg/mL (≈ 132 µM)

Structure (SMILES): O=C(N[C@H](CO)[C@H](O)c1ccc([N+](=O)[O-])cc1)C(Cl)Cl [CHLORAMPHENICOL]
- MIC [2]: 64 µg/mL (≈ 198 µM)
- MIC [3]: > 512 µg/mL
- MIC [4]: 512 µg/mL (≈ 1580 µM)
- MIC [5]: 512 µg/mL (≈ 1580 µM)
- MIC [6]: 1020 µg/mL (≈ 3170 µM)
- MIC [7]: 1020 µg/mL (≈ 3170 µM)
- MIC [8]: 16 µg/mL (≈ 49.5 µM)
- MIC [9]: 4 µg/mL (≈ 12.4 µM)

Structure (SMILES): COc1c(N2C[C@@H]3CCCN[C@@H]3C2)c(F)cc2c(=O)c(C(=O)O)cn(C3CC3)c12 [MOXIFLOXACIN]
- MIC [2]: 1 µg/mL (≈ 2.49 µM)
- MIC [3]: 128 µg/mL (≈ 319 µM)
- MIC [4]: 64 µg/mL (≈ 159 µM)
- MIC [5]: 512 µg/mL (≈ 1280 µM)
- MIC [6]: 128 µg/mL (≈ 319 µM)
- MIC [7]: 128 µg/mL (≈ 319 µM)
- MIC [8]: 8 µg/mL (≈ 19.9 µM)
- MIC [9]: 4 µg/mL (≈ 9.96 µM)

Structure (SMILES): CO[C@@H]1[C@@H](OC(N)=O)[C@@H](O)[C@H](Oc2ccc3c(O)c(NC(=O)c4ccc(O)c(CC=C(C)C)c4)c(=O)oc3c2C)OC1(C)C [NOVOBIOCIN]
- MIC [2]: 1020 µg/mL (≈ 1670 µM)

Structure (SMILES): CC[C@H]1OC(=O)[C@H](C)[C@@H](O[C@H]2C[C@@](C)(OC)[C@@H](O)[C@H](C)O2)[C@H](C)[C@@H](O[C@@H]2O[C@H](C)C[C@H](N(C)C)[C@H]2O)[C@](C)(O)C[C@@H](C)C(=O)[C@H](C)[C@@H](O)[C@]1(C)O [ERYTHROMYCIN]
- MIC [2]: 256 µg/mL (≈ 349 µM)
- MIC [3]: 256 µg/mL (≈ 349 µM)
- MIC [4]: 256 µg/mL (≈ 349 µM)
- MIC [5]: 256 µg/mL (≈ 349 µM)
- MIC [6]: 1020 µg/mL (≈ 1400 µM)
- MIC [7]: 256 µg/mL (≈ 349 µM)
- MIC [8]: 512 µg/mL (≈ 698 µM)
- MIC [9]: 1020 µg/mL (≈ 1400 µM)
